18 compounds from ChEMBL document CHEMBL1158572, “Dolabellane-type diterpenoids with antiprotozoan activity from a southwestern Caribbean gorgonian octocoral of the genus Eunicea” (J Nat Prod, 2010) can be followed below.

Activity calls are given as the source filed them. The calls are words filed in the database; no cut-off is given here. Some results are limits rather than exact numbers.

One assay deals with Plasmodium falciparum. In words: Antimalarial activity against chloroquine-resistant Plasmodium falciparum W2. The class given is functional, organism-based.
Assay [1] deals with Mycobacterium tuberculosis. In words: Antimycobacterial activity against Mycobacterium tuberculosis at 6.25 ug/ml by Alamar blue assay. The class given is functional. In a few lines: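 Single-concentration screen at 6.25 µg/mL against *M. tuberculosis* growth, read out as percent inhibition.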
A general note: Alamar Blue is a resazurin reagent that responds to reducing activity.

The next assay relates to Hepatitis B virus. The experiment in a line: Antiviral activity against HBV in human HepG2(2.2.15) cells at 30 mM. It counts as functional, organism-based.
The next assay relates to MCF7. In words: Antiproliferative activity against human MCF7 cells after 48 hrs by SRB assay. The class given is functional, cell-based. In a few lines: (§1)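 NCI one-dose primary prescreen in a three-line panel (MCF-7 breast, NCI-H460 non-small cell lung, SF-268 CNS). Cytotoxicity was judged against untreated control cells. Antiproliferative activity in this prescreen is required before testing in the 60-cell-line panel.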
For orientation: The SRB assay estimates cell density from bound dye.

A further assay has as its system NCI-H460. The experiment in a line: Antiproliferative activity against human NCI-H460 cells after 48 hrs by SRB assay. The class given is functional, cell-based. The essentials:
as §1

The subject of the next assay is SF-268. The experiment in a line: Antiproliferative activity against human SF268 cells after 48 hrs by SRB assay. The class given is functional, cell-based. In a few lines:
as §1

For orientation: IC50 means the midpoint of a concentration-inhibition curve. Low readings indicate higher potency, high ones lower potency. What is called inhibition is how much of the control response was suppressed. Higher therefore signals a response far below the control.

Take `C/C1=C/C[C@]2(C)C(=O)C=C(C(C)C)[C@H]2C/C=C(\C)[C@H](OO)CC1` (relative stereo): the 50% inhibitory concentration (IC50) in the assay on Plasmodium falciparum came to 9.4 µM. Also, the inhibition at 6.25 µg/mL in assay [1] was not above 50%. Besides, in the assay on Hepatitis B virus, the outcome was inactive.

As to `C=C1CC/C=C(\C)CC[C@@H]2C(=C(C)C)C(=O)C[C@@]2(C)C[C@@H]1OC(C)=O` (relative stereo), the IC50 in the assay with Plasmodium falciparum worked out at 20.3 µM. For the same compound, the inhibition at 6.25 µg/mL in assay [1] was not above 50%.

In the case of `C=C1CCC(=O)[C@@H](C)CC[C@@H]2C(=C(C)C)C(=O)C[C@@]2(C)C[C@@H]1OC(C)=O`, in the assay with Plasmodium falciparum, the IC50 worked out at 50 µM.

With `CC1=CC[C@@H](O)[C@]2(C)CC[C@@H]3C(=C(C)C)C(=O)C[C@@]3(C)C[C@@H]12`, in the assay with Plasmodium falciparum, inhibition was half-maximal at 59.6 µM (IC50). For the same compound, the inhibition at 6.25 µg/mL in assay [1] was not above 50%.

`C/C1=C/C[C@]2(C)CC(=O)C(C(C)C)[C@H]2C/C=C(\C)[C@H](OO)CC1` (relative stereo): the IC50 in the assay with Plasmodium falciparum amounted to 40.9 µM. In other words, the double-digit micromolar range.

The compound `C=C1CC/C=C(\C)CC[C@@H]2C(=C(C)C)C(=O)C[C@@]2(C)C[C@@H]1O` came in with a concentration for half-maximal inhibition (IC50) in the assay on Plasmodium falciparum of 36.4 µM.

For `CC(C)=C1C(=O)C[C@@]2(C)C/C=C(\C)CC/C=C(\C)CC[C@H]12` [DOLABELLANE], inhibition with Plasmodium falciparum was half-maximal at 45.5 µM (IC50). In addition, the inhibition at 6.25 µg/mL in assay [1] was not above 50%. The outcome in the assay with MCF7, in the assay with NCI-H460 and in the assay on Hepatitis B virus was inactive.

`C=C1CC[C@@H]2O[C@@]2(C)CC[C@@H]2C(=C(C)C)C(=O)C[C@@]2(C)C[C@@H]1OC(C)=O` yielded an IC50 with Plasmodium falciparum of 36.1 µM. In other words, the double-digit micromolar range.

In turn, `CC(=O)OC/C1=C\C[C@]2(C)CC(=O)C(=C(C)C)[C@H]2CC[C@]2(C)O[C@H]2CC1` had a concentration for half-maximal inhibition (IC50) in the assay on Plasmodium falciparum of 30.6 µM.

The compound `C=C1CC[C@@H](O)[C@]2(C)CC[C@@H]3C(=C(C)C)C(=O)C[C@@]3(C)C[C@@H]12` yielded an inhibition at 6.25 µg/mL in assay [1] not above 50%.

In the assay with Plasmodium falciparum, `CC(C)=C1C(=O)C[C@@]2(C)C/C=C(\C)CC[C@@H]3O[C@@]3(C)CC[C@H]12` came in with an IC50 of 23.2 µM. The inhibition at 6.25 µg/mL in assay [1] was not above 50%. For the same compound, the outcome in the assay with MCF7 and in the assay with NCI-H460 was inactive.

Compound `CC(C)=C1C(=O)C[C@@]2(C)C/C=C(\C)CC[C@@H](OO)/C(C)=C/C[C@H]12` (relative stereo) showed an IC50 in the assay with Plasmodium falciparum of 36.4 µM. The compound further came in with an inhibition at 6.25 µg/mL in assay [1] not above 50%. The result in the assay on Hepatitis B virus was inactive.

In the assay on Plasmodium falciparum, `C/C1=C\C[C@]2(C)CC=C(C(C)(C)O)[C@H]2CC/C(C)=C/CC1` [PALOMINOL] displayed a 50% inhibitory concentration (IC50) of 31.2 µM. In assay [1], this compound yielded an inhibition at 6.25 µg/mL not above 50%. For the same compound, the result with Hepatitis B virus was inactive.

As to `C/C1=C/C[C@]2(C)C(=O)C=C(C(C)C)[C@H]2CC[C@@]2(C)O[C@@H]2CC1`, the IC50 in the assay with Plasmodium falciparum was not below 100 µM. The same compound came in with an inhibition at 6.25 µg/mL in assay [1] not above 50%.

In the case of `CC(C)=C1C(=O)C[C@@]2(C)C[C@H]3O[C@]3(C)CC[C@@H]3O[C@@]3(C)CC[C@H]12`, the IC50 in the assay on Plasmodium falciparum amounted to 37.7 µM. Further, the outcome in the assay on MCF7, in the assay with NCI-H460 and with SF-268 was inactive.

`C/C1=C\C[C@]2(C)C(=O)C=C(C(C)C)[C@H]2CC[C@]2(C)O[C@H]2CC1` gave an IC50 in the assay with Plasmodium falciparum of 43 µM. In other words, the double-digit micromolar range.

`CC(C)=C1C(=O)C[C@@]2(C)C/C=C(\C)CCC(=O)[C@H](C)CC[C@H]12` returned an IC50 in the assay with Plasmodium falciparum of 13.2 µM. The compound also registered an inhibition at 6.25 µg/mL in assay [1] not above 50%. Besides, the outcome with MCF7, in the assay with NCI-H460, in the assay on SF-268 and in the assay on Hepatitis B virus was inactive.

As for `CC(=O)O[C@H]1C/C(C)=C/C[C@]2(C)CC(=O)C(=C(C)C)[C@H]2CC[C@]2(C)O[C@@H]12`, the midpoint of inhibition in the assay on Plasmodium falciparum, the IC50, lay at 33.3 µM. This lies in the double-digit micromolar range.
